Columns and labels:
[1] = test system: RAW264.7; experiment: Antiinflammatory action in mouse RAW264.7 cells assessed as inhibition of LPS-induced nitric oxide production treated 30 mins before LPS challenge measured after 24 hrs by griess reaction; format: functional, cell-based
How it was run: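 RAW264.7 macrophages seeded at 2 × 10^5 cells/well, pretreated 30 min with samples over 0.1–50.0 μM, then stimulated with LPS 1 μg/mL for 24 h. NO quantified as nitrite in culture supernatant using Griess reagent; IC50 derived.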

[2] = test system: RAW264.7; experiment: Cytotoxicity against mouse RAW264.7 cells after 24 hrs by MTT assay; format: cell-based; details: raw264.7, 24 h
How it was run: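 RAW264.7 macrophages, cultured and treated alongside the LPS (1 μg/mL, 24 h) NO assay with sample pretreatment of 30 min; viability read by MTT reduction.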

Structure (SMILES)	IC50 [1]	Activity [2]
C=C1C(=O)O[C@@H]2C[C@H](C)[C@@H]3[C@@H](O)CC(=O)[C@@]3(C)C[C@H]12 [BURRODIN]	9.5 µM	Non-toxic
C=C1C(=O)O[C@@H]2CC(C)=C3[C@@H](OC(C)=O)C[C@@](C)(O)[C@@H]3C[C@H]12 [INUCHINENOLIDE B]	9.9 µM	Non-toxic
C[C@@H]1C[C@@H]2OC(=O)[C@@H](C)[C@H]2[C@H](O)[C@]2(C)C(=O)C=C[C@@H]12	10.5 µM	Non-toxic
C=C1C(=O)O[C@H]2C[C@@H](C)[C@@H]3CCC(=O)[C@@]3(C)C[C@H]12 [GRAVEOLIDE]	9.2 µM	Non-toxic
C=C1C(=O)O[C@H]2C[C@H](C)[C@@H]3C(OC(C)=O)CC(OC(C)=O)[C@@]3(C)[C@@H](O)[C@H]12 (some centres undefined) [INUCHINENOLIDE C]	0.6 µM	Non-toxic
C=C1C(=O)O[C@H]2C=C(C)[C@@H]3[C@@H]([C@@H](O)[C@H]12)[C@](C)(O)C[C@@H]3OC(C)=O	9.2 µM	Non-toxic
C=C1C(=O)O[C@H]2C[C@@H](C)[C@@H]3[C@H](OC)CC(=O)[C@@]3(C)[C@@H](OC(C)=O)[C@H]12	2.2 µM	Non-toxic
C[C@@H]1C[C@@H]2OC(=O)[C@H](C)[C@H]2[C@H](O)[C@]2(C)C(=O)CC[C@@H]12	19.8 µM	Non-toxic
C=C1C(=O)O[C@H]2C[C@@H](C)[C@@H]3CCC(=O)[C@@]3(C)[C@@H](O)[C@H]12 [CARPESIOLIN]	8.4 µM	Non-toxic
C=C1C(=O)O[C@H]2C[C@@](C)(O)C3=CC[C@](C)(O)[C@@H]3C[C@H]12 [GUAIANOLIDE]	26.8 µM	Non-toxic
C=C1C(=O)O[C@H]2C[C@@H](C)[C@@H]3[C@H](OCC)CC(=O)[C@@]3(C)[C@@H](O)[C@H]12	3.8 µM	Non-toxic
C=C1C(=O)O[C@H]2C[C@@H](C)[C@@H]3[C@H](OC)CC(=O)[C@@]3(C)[C@@H](O)[C@H]12	5.1 µM	Non-toxic
C=C1C(=O)O[C@H]2C[C@@H](C)[C@@H]3CCC(=O)[C@@]3(C)[C@@H](OC(C)=O)[C@H]12 [ERGOLIDE]	3.9 µM	Non-toxic
C=C1C(=O)O[C@H]2C=C(C)[C@H]3CC[C@](C)(O)[C@@H]3C[C@H]12	6.3 µM	Non-toxic
C=C1C(=O)O[C@H]2C[C@@H](COC(C)=O)[C@@H]3CCC(=O)[C@@]3(C)C[C@H]12	6.6 µM	Non-toxic
C=C1C(=O)O[C@H]2C=C(C)[C@H]3CC[C@@](C)(O)[C@@H]3[C@@H](OC(C)=O)[C@H]12	17.1 µM	Non-toxic
C=C1C(=O)O[C@@H]2C[C@H](C)[C@@H]3CCC(=O)[C@@]3(C)C[C@H]12 [CONFERTIN]	9.8 µM	Non-toxic
C=C1C(=O)O[C@H]2C[C@@H](C)[C@@H]3C=CC(=O)[C@@]3(C)[C@@H](OC(C)=O)[C@H]12 [BIGELOVIN]	0.9 µM	Non-toxic
C=C1C(=O)O[C@H]2C[C@@H](C)[C@@H]3C=CC(=O)[C@@]3(C)C[C@H]12 [AROMATICIN]	8.2 µM	Non-toxic
N=C(N)NN [PIMAGEDINE]	7.9 µM	
C=C1C[C@H]2OC(=O)C(=C)[C@H]2C[C@@H]2[C@@H]1CC[C@@]2(C)O	8 µM	Non-toxic
C=C1C(=O)O[C@H]2CC(=C)[C@H]3CC[C@@](C)(O)[C@@H]3C[C@H]12 [INUVISCOLIDE]	21.9 µM	Non-toxic
C=C1C(=O)O[C@H]2[C@H]1[C@@H](O)C[C@@H](C)[C@@H]1C=CC(=O)[C@]12C	3.5 µM	Non-toxic
C=C1C(=O)O[C@H]2C[C@@H](C)[C@@H]3C=CC(=O)[C@@]3(C)[C@@H](O)[C@H]12	1.1 µM	Non-toxic
C=C1C(=O)O[C@H]2C[C@@H](C)[C@@H]3[C@@H](OC)CC(=O)[C@@]3(C)[C@@H](OC(C)=O)[C@H]12	1.5 µM	Non-toxic
